In ChEMBL document CHEMBL4513216, “Probing the Open Global Health Chemical Diversity Library for Multistage-Active Starting Points for Next-Generation Antimalarials” (ACS Infect Dis, 2020) one finds cytotoxicity data, which are given here for 97 compounds.

The data set in a line: Toxicity liver stage against HepG2, at 10uM. The format is cell-based. More on the design: test concentration 10 uM, cell line HepG2-A16-CD81EGFP. The conditions noted are these: human, HepG2-A16-CD81EGFP cells; read-out: INHIBITION
The essentials: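 Uninfected HepG2-A16-CD81EGFP cells, 3 × 10^3 per well, 1536-well, plated on prespotted compound at 10 μM final, parasite-free screening media added to match infected plates; puromycin 10 μM positive, DMSO 0.5% negative; run in parallel with 48 h PbLuc assay at 37 °C, 5% CO2; viability by CellTiter-Glo luminescence, normalized to controls.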
For the compound `CC(C)c1ccsc1C(=O)N1CCCN(Cc2cscn2)CC1`, the cytotoxicity at 10 µM is 4.07%.
Take `NC(=O)NC(=O)C(c1ccccc1)N1CCN(Cc2ccsc2)CC1` (configuration not stated): the cytotoxicity at 10 µM came to 1.94%.
Turning to `CCS(=O)(=O)NC(C(=O)NC)c1ccc(F)c(F)c1` (configuration not stated), the cytotoxicity at 10 µM was -9.06%.
The result for `CCc1c(C)nn(CCNC(=O)C2CCCN(C(=O)N(C)C)C2)c1C` (configuration not stated) reads -4.42%; that for `Cc1nn2cc(CNc3nccc(CCC(F)(F)F)n3)nc2s1`, -8.27%; that for `CN(Cc1n[nH]c2c1CCCC2)c1nc(C2CC2)nc2c1CCNCC2`, -10.3%.
As for `Cc1ncc(CN(C)C(=O)Nc2ccc(CN3CCOC3=O)cc2)s1`, the cytotoxicity at 10 µM is -2.97%.
The result for `COc1ccc(CNC2CCCc3nc(N(C)C)ncc32)c(OC)c1` (configuration not stated) reads 1.42%; that for `Cc1ccc(C(=O)O)cc1NC(=O)C1CC=CC1`, -7.25%.
As for `Cc1ccc(C(=O)NCc2cccnc2N(C)C)s1`, the cytotoxicity at 10 µM is -2.12%.
Take `CCOC(C)c1nc(CN2CCC(C3OCCO3)CC2)cs1` (configuration not stated): the cytotoxicity at 10 µM is -1.91%.
For the compound `O=C1[C@H]2CN(CC3CC3)C[C@H]2CN1c1ccsc1`, the cytotoxicity at 10 µM stood at 2.88%.
The same measure for `Cc1ccsc1CNC(=O)CCc1c(C)nc2cc(O)nn2c1C`: -7.01%; for `CCn1ncc2c1CCCC2NCc1ccc2c(c1)CCO2` (configuration not stated): -4.47%; for `CCC(CNc1ncnc2oc(C)nc12)Cc1ccccc1` (configuration not stated): 1.23%.
Consider `CCOc1ccccc1NC(=O)CN(C)Cc1ccccc1Cl`, for which the cytotoxicity at 10 µM is -6.93%.
Take `CCn1c(CC2CCN(S(=O)(=O)c3cccs3)CC2)nn(C)c1=O`: the cytotoxicity at 10 µM amounted to 3.63%.
On to `CCc1n[nH]c(C(=O)NCCn2ccc(C)n2)c1C`, for which the cytotoxicity at 10 µM was determined as 8.58%.
For the compound `Cc1nc2c(c(NCC3Cc4ccccc4CN3C)n1)CCNCC2` (configuration not stated), the cytotoxicity at 10 µM was -9.08%.
For `COc1ccc(C2=NOC(C#N)C2)cc1` (configuration not stated), the cytotoxicity at 10 µM was -11.2%.
Consider `O=C1CN(C(=O)c2cc3ccc(Br)cc3[nH]2)CCN1`, for which the cytotoxicity at 10 µM came out at 0.549%.
Take `COc1ccccc1CN1CCCC(n2cccn2)C1` (configuration not stated): the cytotoxicity at 10 µM came out at 2%.
For `N#Cc1cccc(N2CCCC3(C2)CN(c2ncccn2)CCO3)n1` (configuration not stated), the cytotoxicity at 10 µM was determined as 17.8%.
As to `Cc1ccccc1CC(=O)NS(=O)(=O)c1cccc2cnccc12`, the cytotoxicity at 10 µM was -0.601%.
The same measure for `Cc1ccc(-c2nc(CN3CCc4nn(C)c(=O)cc4C3)co2)cc1`: -11.6%; for `CN(CCC(O)c1ccccc1)c1cc(N2CCOCC2)ncn1` (configuration not stated): -148%; for `CC(C)C(=O)N1CCN(CC(O)c2cc(Cl)ccc2Cl)CC1` (configuration not stated): 3.41%.
The result for `Cc1nc(C(=O)N(C)CC(F)(F)C(F)(F)F)c2ccccn12` reads 2.56%; that for `Cc1cnc(N2Cc3nccn3CC(Cn3ncccc3=O)C2)nc1` (configuration not stated), 7.54%.
Turning to `COc1ccc(Cl)cc1C(=O)N1CCOC2(CNCCOC2)C1` (configuration not stated), the cytotoxicity at 10 µM was -9.73%.
Consider `Cn1cccc1C(=O)N1CCC2(CC1)CN(c1ccccc1)C(=O)CO2`, for which the cytotoxicity at 10 µM was -79.1%.
On to `Cc1csc(CNC(=O)Cc2ccc3c(c2)OCCO3)n1`, for which the cytotoxicity at 10 µM was -1.3%.
Turning to `Nc1nnc(CCNC(=O)c2cccc(C3CCCNC3)c2)s1` (configuration not stated), the cytotoxicity at 10 µM was 2.9%.
Take `Cn1cnc(S(=O)(=O)NCCCN2CCOCC2)c1Cl`: the cytotoxicity at 10 µM is -11.2%.
On to `CN(CC(N)=O)C(=O)c1cn(-c2ccc(Br)cc2)cn1`, for which the cytotoxicity at 10 µM is 6.85%.
For `CCn1ccc(NC(=O)CCc2c(C)nn(C)c2C)n1`, the cytotoxicity at 10 µM worked out at 4.01%.
The same measure for `CCC1CN(C)c2ccccc2CN1C(=O)CCn1cncn1` (configuration not stated): -1.87%.
Turning to `O=C(CN(Cc1cccs1)c1ccc(F)cc1)NC1CCOCC1`, the cytotoxicity at 10 µM amounted to 13.5%.
Regarding `COCC1CC2(CCN(C(=O)c3occc3C)CC2)CN1C(C)C` (configuration not stated), the cytotoxicity at 10 µM worked out at 12%.
Turning to `Cc1ccn(-c2ccc(N3CCN(Cc4ccccn4)CC3)nn2)n1`, the cytotoxicity at 10 µM was 5.6%.
Turning to `Cn1c(C(=O)N2CC[C@@]3(O)CCCC[C@H]3C2)cc2ccccc21`, the cytotoxicity at 10 µM was -46.8%.
For `CCOCc1ccccc1NC(=O)NCC(C)(O)c1cccs1` (configuration not stated), the cytotoxicity at 10 µM is -0.966%.
`Cc1nccn1C1CCCN(C(=O)c2ccc(N(C)C)nc2)C1` (configuration not stated): the cytotoxicity at 10 µM was -7.62%.
As to `Cc1noc(C)c1CN1CCc2ncc(CN(C)C)n2CC1`, the cytotoxicity at 10 µM turned out to be 8.46%.
Take `O=C(COc1ccc2c(c1)OCO2)NCc1ccco1`: the cytotoxicity at 10 µM was determined as 3.22%.
In the case of `CCOCCCC(=O)NCc1ccnc(N2CCN(C)CC2)c1`, the cytotoxicity at 10 µM is -10.9%.
Turning to `Cc1ccc2cccc(C(=O)NCCOCC3CC3)c2n1`, the cytotoxicity at 10 µM was -20.3%.
Turning to `O=C(Nc1ccccc1)[C@H]1C[C@H]2CN(S(=O)(=O)C3CC3)C[C@@H]1O2`, the cytotoxicity at 10 µM was 4.44%.
`COc1ccccc1N1CCN(Cc2nccc(OC)c2OC)CC1=O`: the cytotoxicity at 10 µM is -4%.
On to `CN1CCCCC1C(=O)N1CCN(c2ccccc2C#N)CC1` (configuration not stated), for which the cytotoxicity at 10 µM was -6.85%.
With `CN1CCCC2(CCN(S(=O)(=O)c3ccc(-c4cnco4)s3)C2)C1=O` (configuration not stated), the cytotoxicity at 10 µM is 5.84%.
The same measure for `COc1ccc(C2=CCN(C(=O)CN(CC(N)=O)C(C)C)CC2)cc1`: 23.3%.
Take `CC(C)c1noc(C2CCCN2S(=O)(=O)N2CCCCCC2)n1` (configuration not stated): the cytotoxicity at 10 µM stood at 4.73%.
In the case of `O=C(c1cccs1)N1CC[C@H]2[C@@H]1CCC(=O)N2c1cccnc1`, the cytotoxicity at 10 µM was -74.3%.
On to `CS(=O)(=O)c1ccccc1NC(=O)N[C@@H]1c2ccccc2C[C@@H]1O`, for which the cytotoxicity at 10 µM is -42.2%.
Take `CCC(CO)N(Cc1ccsc1)Cc1cccc(O)c1` (configuration not stated): the cytotoxicity at 10 µM came to 0.616%.
The same measure for `O=C(c1ccc(=O)[nH]c1)N1CCc2c(nc(-c3cccnc3)[nH]c2=O)C1`: 9.84%.
On to `CC(C)n1ncc2c1NC(=O)CC21C(=O)Nc2cc(Cl)cc(Cl)c21` (configuration not stated), for which the cytotoxicity at 10 µM was determined as 19.1%.
The result for `COCc1nc(CN2CC(C)(c3ccccc3)CCC2=O)no1` (configuration not stated) reads 4.85%.
Turning to `CN1CCN(Cc2cn3c(n2)CN(Cc2cccnc2)CC3)CC1`, the cytotoxicity at 10 µM stood at 5.25%.
As to `CN(C)C(=O)[C@H]1C[C@H]2OCC[C@H]2N(Cc2ccccn2)C1`, the cytotoxicity at 10 µM is -75.5%.
For `Cc1csc2c(N3CCNC(C(=O)N4CCCC4)C3)ncnc12` (configuration not stated), the cytotoxicity at 10 µM is -5.6%.
For the compound `F[C@@H]1CN(C2CCC2)C[C@@H]1OCc1nc2ncccc2[nH]1`, the cytotoxicity at 10 µM was -6.66%.
As to `Cc1nc(NCCc2ccccc2)cc(C(=O)N2CCCCC2)n1`, the cytotoxicity at 10 µM is -6.27%.
As to `Cn1cnnc1C1CCCN(C(=O)c2cc(-c3ccccc3)on2)C1` (configuration not stated), the cytotoxicity at 10 µM came out at 7.36%.
As for `Cc1cc(C)n(CC2CCCN2CC(=O)Nc2cc(C(C)C)no2)n1` (configuration not stated), the cytotoxicity at 10 µM amounted to 0.407%.
The same measure for `CCC(Oc1ccc(N(C)S(C)(=O)=O)cc1)C(=O)N(C)C` (configuration not stated): -4.97%; for `COC(=O)c1ccc(NC(=O)CNCc2ccco2)cc1`: -12%.
For the compound `O=C(NCC(c1cccs1)N1CCOCC1)c1ccc(F)cc1Cl` (configuration not stated), the cytotoxicity at 10 µM is -2.27%.
As to `CCCc1cc(C(=O)NC(COC)c2ccnn2C)no1` (configuration not stated), the cytotoxicity at 10 µM is -6.14%.
The result for `O=C(c1cccnc1O)N1CCOC(c2ccc(Cl)cc2)C1` (configuration not stated) reads 2.6%; that for `CCc1ncnc2c1CCN(Cc1nccs1)CC2`, 6.56%.
The same measure for `O=C(NCCSCc1cccs1)C1CCCN(C(=O)N2CCCC2)C1` (configuration not stated): -13.6%; for `Fc1ccc(-c2nc(CN3CCCC3Cn3cncn3)co2)cc1` (configuration not stated): -8.28%; for `Cc1noc(CN(Cc2ccco2)Cc2cccc3c2OCO3)n1`: -2.51%.
For `NC(=O)C1(CCCc2cccnc2)CCCN(c2ncccn2)C1` (configuration not stated), the cytotoxicity at 10 µM stood at 3.61%.
The same measure for `CC(C)C(=O)N1CCCC(Cc2cccnc2)C1` (configuration not stated): -1.55%; for `CCN(CC)Cc1cn2c(n1)CN(C(=O)c1cnccn1)CC2`: 6.15%; for `CNC(=O)C1(C)CN(Cc2cn(C)c3ccc(F)cc23)CCO1` (configuration not stated): 0.187%.
Take `CCCNC(=O)c1cccc(CNCc2csc(C(C)C)n2)c1`: the cytotoxicity at 10 µM is 6.14%.
Consider `COCCn1ccc(=O)c(OCC(=O)Nc2ccc(Br)cc2)c1C`, for which the cytotoxicity at 10 µM amounted to 0.185%.
Take `Cn1cccc1-c1cc(C(=O)N2CCCC2c2nccs2)[nH]n1` (configuration not stated): the cytotoxicity at 10 µM is 3.78%.
As for `CCOCCn1c(=O)n(CCC=C(C)C)c2cc(C(=O)O)cnc21`, the cytotoxicity at 10 µM is -2.85%.
Turning to `COCCNc1cc(-c2ccccc2S(N)(=O)=O)c2cc[nH]c2n1`, the cytotoxicity at 10 µM is 6.68%.
For `CC(=O)N1CC2(CCN(Cc3ccc(Cl)cc3)C2)Cc2ccccc21` (configuration not stated), the cytotoxicity at 10 µM was 7.74%.
The same measure for `O=S(=O)(c1ccc(F)cc1)N1CCN(CCCn2ccnc2)CC1`: -5.63%; for `CCc1nccn1C1CCCN(C(=O)c2ccc3c(c2)OCO3)C1` (configuration not stated): -12.6%; for `O=C(O)C(c1ccc(Cl)c(F)c1)N1CCN(Cc2ccccn2)CC1` (configuration not stated): 8.09%.
On to `Cc1nn(C)c(C)c1C(C)NC(=O)c1cc(CN2CCC(O)CC2)on1` (configuration not stated), for which the cytotoxicity at 10 µM was 0.894%.
For `CC(C)N1CCC(Cc2cc(-c3cccc(C(=O)O)c3)ncn2)C1` (configuration not stated), the cytotoxicity at 10 µM worked out at 3.01%.
On to `O=c1[nH]c2cn(-c3cccc(F)c3)c(=O)n2[nH]1`, for which the cytotoxicity at 10 µM was -0.687%.
The result for `CCCn1ncc(C(=O)N(C)Cc2cc(C3CC3)[nH]n2)c1C` reads -4.65%; that for `COc1ccc(S(=O)(=O)NCC(c2cccn2C)N(C)C)c(C)c1` (configuration not stated), 7.78%.
The same measure for `CC(=O)N(C)C1CCN(C(=O)NCCc2cc(F)ccc2F)CC1`: -7.76%; for `COc1ccc(C2(NC(=O)c3ccc(=O)n(C)n3)CCCC2)cc1`: -0.308%.
Take `Cc1cnn(C2CCCN(C(=O)CCCc3ccccn3)C2)c1` (configuration not stated): the cytotoxicity at 10 µM is -11.2%.
On to `CC(c1cccs1)N(C)C(=O)c1cc(CN(C)Cc2ccccc2)on1` (configuration not stated), for which the cytotoxicity at 10 µM is 5.44%.
